CHRM4 PAM – CHRM4 positive allosteric modulation. activation, % at 3 µM. P08173. 0.4% of 360,000 active. CHO-K1 hM4/Gqi5, Fluo-8 calcium fluorescence, ACh EC20; 0% = ACh EC20, 100% = maximal ACh;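 active = activation above its plate's cutoff, the mean activation of sample wells plus 3 SD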
M4 antag – blocks acetylcholine activation of human M4 receptor. CHO-hM4 cells, ACh EC80, Fluo-8 calcium fluorescence. inhibition, % at 3 µM. 0.73% of 360,000 active. AID 624125;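 active = inhibition above its plate's cutoff, the mean inhibition of sample wells plus 3 SD, cut at about 27% in these data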;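 also: 0% = acetylcholine EC80 with DMSO and 100% = DMSO without agonist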
M4 ag – CHRM4 agonism in calcium assay. P08173. CHO-K1 hM4/Gqi5, Fluo-8 calcium fluorescence; vehicle 0%, full acetylcholine response 100%. activation, % at 3 µM. 0.14% of 360,000 active;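 active = activation above the run mean over all test wells plus 3 SD, cut at about 32% in these data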;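 also: peak over basal fluorescence ratio per well then scaled between controls; 0% = DMSO wells and 100% = acetylcholine at EC100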
CHRM5 agonist – CHRM5 agonism in calcium assay | P08912 | CHO-K1 hM5 cells, Fluo-8 calcium fluorescence; 0% DMSO wells, 100% maximal acetylcholine response | activation, % at 3 µM | 0.19% of 360,000 active;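 active = activation above the run's mean over test compounds plus 3 SD, cut at about 23% in these data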;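 also: signal is peak over basal fluorescence ratio across the kinetic read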
Target sequence (P08912 whole entry, looked up): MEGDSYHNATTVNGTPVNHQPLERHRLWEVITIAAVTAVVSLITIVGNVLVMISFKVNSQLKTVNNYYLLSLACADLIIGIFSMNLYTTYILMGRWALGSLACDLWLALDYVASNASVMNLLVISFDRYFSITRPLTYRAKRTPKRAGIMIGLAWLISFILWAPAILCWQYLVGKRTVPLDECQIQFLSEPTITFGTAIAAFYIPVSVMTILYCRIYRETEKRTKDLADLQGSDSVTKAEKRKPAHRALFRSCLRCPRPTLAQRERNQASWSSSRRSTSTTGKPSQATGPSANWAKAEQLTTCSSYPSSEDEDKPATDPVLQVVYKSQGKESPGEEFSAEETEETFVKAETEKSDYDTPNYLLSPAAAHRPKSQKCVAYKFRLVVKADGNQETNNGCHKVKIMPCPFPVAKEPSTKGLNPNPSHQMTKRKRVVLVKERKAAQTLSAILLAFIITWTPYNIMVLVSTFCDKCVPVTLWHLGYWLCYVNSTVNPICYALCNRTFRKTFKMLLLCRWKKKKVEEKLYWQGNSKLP
M5 antag – CHRM5 antagonism in calcium assay | 0.59% of 360,000 active | CHO-hM5 cells, Fluo-8 calcium fluorescence, ACh EC80 | P08912 | AID 624040 | inhibition, % at 3 µM;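 active = inhibition above a per-plate cutoff, the mean of that plate's test compounds plus 3 SD, cut at about 27% in these data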;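 also: 0% = acetylcholine EC80 with DMSO and 100% = DMSO without agonist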
M5 PAM – positive allosteric modulators of human muscarinic M5 receptor; P08912; 0.3% of 360,000 active; activation, % at 3 µM; AID 624038; CHO-K1 hM5, Fluo-8 calcium, ACh EC20 PAM; 0% = ACh EC20, 100% = ACh EC100;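 active = activation above the run cutoff, the mean activation of all test compounds plus 3 SD, cut at about 18% in these data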
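System: CHO-K1 hM5 cells. Reagent: acetylcholine, EC20 level. Compound dosing: single dose, 3 µM nominal final test concentration. Timing: Post-acetylcholine fluorescence recording 140 s. Detection: Fluo-8 calcium fluorescence. Read-out: % activation, ACh-normalized. Benchmarks: ACh EC20 and EC100 wells. Repeats: singlicate, one well per test compound.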
Numbers without * were called inactive. The list is not random: actives were taken first. Their share in the collection is about 1.9%.

SMILES | CHRM4 PAM | M4 antag | M4 ag | CHRM5 agonist | M5 antag | M5 PAM
CCCOc1cc(N(CC)CC)ccc1/C=C(/C#N)c1nc2ccc(C)cc2[nH]1 | -33 | 45* | 31 | 39* | 56* | -19
Cc1nc2sccn2c(=O)c1S(=O)(=O)N1CCN(c2ccccc2)CC1 | -17 | 61* | 0 | -1 | 8 | -8
CC(C)NC(=O)NC(=O)COC(=O)C1CCCN1C(=O)c1cccs1 (stereo unspecified) | 1 | 4 | 1 | 0 | 7 | -3
COCCNC(=O)c1cccc(OC2CCN(Cc3ccc(C(=O)OC)cc3)CC2)c1 | -15 | 60* | 0 | -24 | 25 | -30
CC(=O)N1CCN(C(=O)CSc2ncnc3sc(C)c(C)c23)CC1 | 1 | 2 | 0 | 5 | 10 | 6
CC1(C(=O)NS(=O)(=O)Cc2ccccc2)CCN1C(=O)C1(c2ccc(Cl)cc2)CCC1 (stereo unspecified) | -1 | 0 | 0 | 0 | 10 | 0
CCN(CC)C(=O)CSc1nnc2nnc3cc(Cl)ccc3n12 | 1 | -4 | 1 | -7 | 2 | 5
COc1ccc(CNC(=O)CCNC(=O)C2CCN(S(=O)(=O)c3ccc(OC)cc3)CC2)cc1 | 19* | -15 | 0 | -1 | -1 | -7
CN(C)CC/C=C1\c2ccccc2Sc2cc(F)c(Cl)cc21 | -66 | 99* | 17 | -19 | 100* | -32
Cc1ccccc1OCc1nnc(SCc2nc3ccccc3c(=O)[nH]2)n1C | -15 | 49* | -1 | 0 | 3 | -3
Nc1ccc2c(c1)Cc1cc([N+](=O)[O-])ccc1-2 | -7 | 13 | 11 | 35* | 28* | -12
COc1ccc(OC)c2c1C(=O)C(Cl)=C(Cl)C2=O | -8 | 61* | 0 | 0 | 23 | -1
CS(=O)(=O)NCCNc1ccc(Cl)cc1[N+](=O)[O-] | -12 | 5 | 13 | 3 | 9 | -13
O=S(=O)(NCC(c1ccccc1)N1CCNCC1)c1ccc(Cl)cc1 (stereo unspecified) | -3 | 15 | 6 | -6 | 3 | -3
CC(=O)Nc1sc(C)c(C)c1C(=O)OCC(=O)N(CC(C)C)C1CCS(=O)(=O)C1 (stereo unspecified) | 23* | -9 | 2 | 2 | 3 | 4
COC(=O)[C@@]1(Cc2ccc(F)cc2)[C@H]2c3cc(C(=O)N(C)C)n(CC4CC4)c3C[C@H]2CN1C(=O)c1ccccc1 | 4 | -14 | 4 | 5 | -6 | -3
CC(=O)NS(=O)(=O)c1ccc(NC(=O)c2cc(-c3cccs3)nc3ccccc23)cc1 | 22* | 0 | 2 | 1 | 14 | 0
CC(C)c1ccc(C(C(=O)NC2CCCCC2)N(C(=O)c2csnn2)C2CC2)cc1 (stereo unspecified) | 10 | -15 | 1 | -2 | -1 | 3
O=C1Cc2ccccc2Sc2ccccc21 | 3 | 10 | 0 | -6 | -6 | 0
COc1ccc(CC(=O)Nc2nc(-c3ccc(OC)c(OC)c3)cs2)cc1OC | -1 | -14 | 25 | 23* | -1 | -12
Cc1cc(C)c2sc(C)[n+](CCCS(=O)(=O)[O-])c2c1 | -2 | -4 | 1 | 4 | -2 | -1
CCc1cccc(CC)c1N1C(=O)COCC1=O | -3 | -3 | 0 | -1 | 6 | -2
CC(C)[C@H](NC(=O)c1ccccc1F)C(=O)NCc1ccc(S(N)(=O)=O)cc1 | 15* | -26 | 4 | -3 | 2 | 10
O=C(Nc1ccc(Cl)c(Cl)c1)c1cccc(S(=O)(=O)NCc2cccnc2)c1 | -11 | 22 | 23 | 13 | 34* | -18
Cc1nnsc1C(=O)NC1CCCc2c1cnn2-c1ccccc1F (stereo unspecified) | -1 | 3 | 10 | 6 | 8 | -9
SMILES | CHRM4 PAM | M4 antag | M4 ag | CHRM5 agonist | M5 antag | M5 PAM
S=C1NCCN1CC1CCN(CCC23CC4CC(CC(C4)C2)C3)CC1 | -15 | 58* | 3 | -3 | 11 | -16
O=C(COc1ccc2ccccc2c1Br)Nc1ccncc1 | -10 | 15 | 15 | 4 | 29* | -17
CNC(=O)CN(c1ccc(OC)cc1)S(=O)(=O)c1ccc(F)cc1 | 20* | -11 | 0 | -6 | -7 | 28*
O=C1NC[C@@H](CCCCN2C[C@H](Cc3ccc(O)cc3)N(CC3CCCCC3)C(=O)C2=O)N(CCC2CCCCC2)C1=O | 8 | -5 | 71* | 37* | 3 | -6
CCOC(=O)c1cnc2c(C)cccc2c1NCCCN1CCOCC1 | 20* | -2 | 4 | -2 | 5 | 2
COc1ccccc1CCC(=O)Nc1ccc(S(=O)(=O)Nc2nccs2)cc1 | 6 | -9 | 2 | 1 | 8 | 1
Nc1c(N(CCC2=CCCCC2)C(=O)C2CC2)c(=O)[nH]c(=O)n1Cc1ccccc1 | 4 | -1 | 1 | 0 | -5 | -2
CC(=O)c1cccc(NC(=O)C(C)OC(=O)c2cccc(S(=O)(=O)N3CCN(C)CC3)c2)c1 (stereo unspecified) | 2 | -1 | 2 | 44* | 0 | -11
COc1ccc(NC(=O)Nc2ccc3c(c2)CC(=O)N([C@H](C)CO)C[C@@H](C)[C@H](CN(C)C(=O)Nc2ccccc2)O3)cc1 | 15 | 0 | 1 | -2 | 2 | 5
OC(c1ccccc1)(c1ccccc1)C1CCN(CCCOc2ccc3c(c2)CCCC3)CC1 | -12 | 32* | 15 | -3 | 26 | -24
COc1ccc(NC(=O)c2ccc3c(c2)C(=O)N(CC2CCCO2)C3=O)c(OC)c1 (stereo unspecified) | 10 | -17 | 2 | -1 | -1 | 2
O=S(=O)(Nc1nc2ccccc2[nH]1)c1ccc(Cl)cc1 | -29 | 67* | 5 | -7 | 50* | -17
Nc1c(O)cccc1C(=O)O | 4 | -3 | 1 | 1 | -10 | 4
NC(=O)NN=C1C2CCCC1C(c1ccccc1)NC2c1ccccc1 (stereo unspecified) | -14 | 49* | -1 | 2 | 4 | -18
COC(=O)c1ccc(COC(=O)CNC(=O)c2ccc(C)s2)cc1 | 2 | 0 | 1 | 0 | 5 | -13
Cc1cc(C(=O)CN2C(=O)CCC2=O)c(C)n1Cc1ccccc1 | 18* | -12 | 4 | 4 | -9 | 17
CC1(c2ccccc2Cl)NC(=O)N(CC(=O)NCc2ccc3c(c2)OCO3)C1=O (stereo unspecified) | 0 | -14 | 4 | -1 | -7 | 10
